The source made the active and inactive calls. The rule behind the calls is not given here.

One assay deals with P3 purinoceptor. Briefly: Binding activity was evaluated on P3 purinoceptor-like protein from rat brain membranes by using [3H]NECA (40 nM). In outline:
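Partially purified P3LP: rat brain membranes solubilized in CHAPS, then hydroxylapatite chromatography; A1, A2A, A2B and A3 adenosine receptors and adenotin absent from the preparation.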

The target in assay [1] is T1, Adenosine receptor A2b (Rattus norvegicus) (UniProt P29276).
T1 sequence (whole entry): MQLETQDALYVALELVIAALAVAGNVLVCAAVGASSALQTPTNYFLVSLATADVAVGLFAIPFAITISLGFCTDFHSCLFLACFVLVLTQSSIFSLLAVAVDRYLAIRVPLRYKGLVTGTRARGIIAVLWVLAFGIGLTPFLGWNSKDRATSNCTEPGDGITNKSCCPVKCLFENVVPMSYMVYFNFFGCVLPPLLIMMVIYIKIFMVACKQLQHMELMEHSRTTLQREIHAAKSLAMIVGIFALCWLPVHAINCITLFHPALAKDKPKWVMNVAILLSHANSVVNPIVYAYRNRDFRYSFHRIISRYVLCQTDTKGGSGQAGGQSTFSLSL
Description: Activity against Adenosine A2B receptor as cAMP production in VA-13 cells; No inhibition at 100 uM. Format: functional, cell-based. Background: Changes in cAMP serve as a functional read-out for many G protein-coupled receptors.

For assay [2], the target named is T2, Adenosine receptor A3 (Rattus norvegicus) (UniProt P28647).
T2 sequence (whole entry): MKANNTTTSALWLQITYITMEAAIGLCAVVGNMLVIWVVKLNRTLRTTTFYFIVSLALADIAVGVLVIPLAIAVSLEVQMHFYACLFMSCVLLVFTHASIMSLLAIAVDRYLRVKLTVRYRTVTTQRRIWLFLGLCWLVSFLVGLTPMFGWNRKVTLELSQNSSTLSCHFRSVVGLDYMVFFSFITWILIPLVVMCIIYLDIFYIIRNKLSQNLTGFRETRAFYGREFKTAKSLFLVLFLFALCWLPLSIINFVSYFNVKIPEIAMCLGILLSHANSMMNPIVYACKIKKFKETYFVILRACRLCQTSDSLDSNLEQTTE
Briefly: Inhibition of [125I]AB-MECA (0.15 nM) binding to Adenosine A3 receptor of RBL-2H3 cell membranes; No inhibition at 10 uM.

Assay [3] deals with Adenosine receptor A2a (Rattus norvegicus) (UniProt P30543). The settings on record: Membrane, 100 uM.
Adenosine receptor A2a (Rattus norvegicus), sequence (P30543 whole entry): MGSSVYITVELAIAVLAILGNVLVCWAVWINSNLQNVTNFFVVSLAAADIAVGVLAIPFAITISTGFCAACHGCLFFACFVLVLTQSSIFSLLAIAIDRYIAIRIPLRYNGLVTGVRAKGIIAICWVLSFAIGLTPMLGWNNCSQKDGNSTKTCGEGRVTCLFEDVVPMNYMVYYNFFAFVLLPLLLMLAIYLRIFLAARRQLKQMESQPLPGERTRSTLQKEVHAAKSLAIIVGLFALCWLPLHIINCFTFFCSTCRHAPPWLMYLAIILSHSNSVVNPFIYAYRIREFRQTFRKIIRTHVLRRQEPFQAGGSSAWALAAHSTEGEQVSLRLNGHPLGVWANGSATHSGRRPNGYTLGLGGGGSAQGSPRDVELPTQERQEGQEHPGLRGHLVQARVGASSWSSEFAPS
The target in assay [4] is T3, Adenosine receptor A1 (Rattus norvegicus) (UniProt P25099).
T3 sequence (whole entry): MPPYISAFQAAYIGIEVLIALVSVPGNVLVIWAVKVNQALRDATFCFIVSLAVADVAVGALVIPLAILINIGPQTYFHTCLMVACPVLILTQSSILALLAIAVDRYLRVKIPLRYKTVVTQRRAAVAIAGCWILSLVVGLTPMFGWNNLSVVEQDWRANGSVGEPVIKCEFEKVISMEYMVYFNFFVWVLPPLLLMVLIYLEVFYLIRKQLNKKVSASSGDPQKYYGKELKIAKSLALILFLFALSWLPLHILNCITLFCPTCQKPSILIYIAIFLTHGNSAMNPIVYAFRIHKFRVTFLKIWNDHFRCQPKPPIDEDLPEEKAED
Description: Inhibition of [3H]- DPCPX binding to Adenosine A1 receptor of rat brain membranes at 10 uM. Format: cell membranes. The settings on record: Membrane. In a few lines: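 Rat brain membranes labelled with [3H]DPCPX (2 nM) to measure A1 receptor binding; test compound displacement read as percent inhibition at a single concentration.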

Assay [5] deals with T2, Adenosine receptor A3 (Rattus norvegicus). Briefly: Inhibition of [125I]AB-MECA (0.15 nM) binding to Adenosine A3 receptor of RBL-2H3 cell membranes; No inhibition at 10 uM. It counts as cell-based.
Another assay has as its target T4, Adenosine receptor A1 (Rattus norvegicus, UniProt P25099).
T4 sequence (P25099 whole entry): T3 sequence (whole entry)
Description: Inhibition of [3H]- DPCPX binding to Adenosine A1 receptor ofrat brain membranes.

Take `C#C[C@H]1OC(n2cnc3c(N)ncnc32)[C@H](O)[C@@H]1O` (stereo not given in full): affinity at P3 purinoceptor was put at a Ki of 280 nM.

As to `C#C[C@@H](O)[C@H]1OC(n2cnc3c(N)ncnc32)[C@H](O)[C@@H]1O` (stereo not given in full), the inhibition result in assay [1] and in assay [2] was “inactive” in each case. The Ki – broadly, the equilibrium dissociation constant of an inhibitor or competing ligand from its target – at P3 purinoceptor worked out at 450 nM. The results for the inhibition in assay [3] and in assay [4] were 40% and 21%, respectively. In the case of `CCNC(=O)[C@H]1O[C@@H](n2cnc3c(N)ncnc32)[C@H](O)[C@@H]1O` [NECA], the affinity at P3 purinoceptor, expressed as Ki, was 37 nM.

Regarding `Nc1ncnc2c1ncn2C1O[C@H](CSc2ccccc2)[C@@H](O)[C@H]1O` (stereo not given in full), the Ki at P3 purinoceptor turned out to be 54 nM. Take `CCCSC[C@H]1OC(n2cnc3c(N)ncnc32)[C@H](O)[C@@H]1O` (stereo not given in full): the Ki on P3 purinoceptor was 1100 nM. Compared with the last molecule, the Ki is about 20-fold higher. Take `CNC(=O)[C@H]1O[C@@H](n2cnc3c(N)ncnc32)[C@H](O)[C@@H]1O`: on P3 purinoceptor, the affinity, expressed as Ki, was 51 nM. Molecule `CN(C)C(=O)[C@H]1OC(n2cnc3c(N)ncnc32)[C@H](O)[C@@H]1O` (stereo not given in full) yielded a Ki at P3 purinoceptor of 21000 nM. Compared with the last molecule, the Ki is about 410-fold higher. Same read-out and setting: then `NC(=O)[C@H]1OC(n2cnc3c(N)ncnc32)[C@H](O)[C@@H]1O` (stereo not given in full), with 64 nM. The molecule `C#C[C@H](O)[C@H]1OC(n2cnc3c(N)ncnc32)[C@H](O)[C@@H]1O` (stereo not given in full) returned a Ki at P3 purinoceptor of 19 nM. The inhibition (as a rule, the share of the control response that was lost under treatment) in assay [5] is “inactive”. This molecule gave an inhibition in assay [3] of 40%. In addition, the Inhibition (as a rule, the relative decrease from the control value, in per cent) on Adenosine receptor A1 is 33%. `Nc1ncnc2c1ncn2C1O[C@H](CCl)[C@@H](O)[C@H]1O` (stereo not given in full): the inhibition constant (Ki) at P3 purinoceptor amounted to 84 nM. This counts as double-digit nanomolar. With `Nc1ncnc2c1ncn2C1O[C@H](CSCc2ccccc2)[C@@H](O)[C@H]1O` (stereo not given in full), affinity at P3 purinoceptor was put at a Ki of 70 nM. Regarding `[N-]=[N+]=NC[C@H]1OC(n2cnc3c(N)ncnc32)[C@H](O)[C@@H]1O` (stereo not given in full), on P3 purinoceptor, the Ki turned out to be 81 nM. The Ki values of the last two molecules are within 1.5-fold of each other. `N#C[C@H]1OC(n2cnc3c(N)ncnc32)[C@H](O)[C@@H]1O` (stereo not given in full) had a Ki at P3 purinoceptor of 64 nM.

The values above are taken from ChEMBL document CHEMBL1131028, “Nucleosides and nucleotides. 177. 9-(6,7-dideoxy-beta-D-allo-hept-5- ynofuranosyl)adenine: a selective and potent ligand for P3 purinoceptor-like protein” (J Med Chem, 1998).
